Columns and labels:
Cowpox virus [1] = assay: Antiviral activity against Cowpox virus Brighton infected BALB/c mouse assessed as virus-induced mortality at 1 mg/kg, po treated for 5 days after 3 days of viral inoculation; format: functional, Cowpox virus (Brighton Red)
Cowpox virus [2] = assay: Antiviral activity against Cowpox virus Brighton infected BALB/c mouse assessed as virus-induced mortality at 0.3 mg/kg, po treated for 5 days after 6 days of viral inoculation; format: functional, Cowpox virus (Brighton Red)
[3] = Selectivity index, ratio CC50 for HFF cells to EC50 for Vaccinia virus Copenhagen; format: toxicity, cell-based; conditions: human, read-out: Ratio CC50/EC50
Cowpox virus [4] = assay: Antiviral activity against Cowpox virus Brighton infected BALB/c mouse assessed as virus-induced mean day of death at 0.3 mg/kg, po treated for 5 days after 3 days of viral inoculation; format: functional, Cowpox virus (Brighton Red)
Cowpox virus [5] = assay: Antiviral activity against Cowpox virus Brighton infected BALB/c mouse assessed as virus-induced mortality at 0.3 mg/kg, po treated for 5 days after 1 day of viral inoculation; format: functional, Cowpox virus (Brighton Red)
Cowpox virus [6] = assay: Antiviral activity against Cowpox virus Brighton infected BALB/c mouse assessed as virus-induced mortality at 3 mg/kg, po treated for 5 days after 1 day of viral inoculation; format: functional, Cowpox virus (Brighton Red)
[7] = Cytotoxicity against HFF cells after 7 days by neutral red assay; format: cell-based; conditions: human
Outline: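 Confluent non-dividing HFF cells (2.5 x 10^4 cells/well) were exposed to a drug concentration series for 7 days at 37°C. Monolayers were then neutral red-stained, and the CC50 is the concentration cytotoxic to 50% of uninfected cells. Values are the mean of ≥2 assays ± standard deviation.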

[8] = Selectivity index, ratio CC50 for HFF cells to EC50 for Cowpox virus Brighton; format: toxicity, cell-based; conditions: human, read-out: Ratio CC50/EC50
Cowpox virus [9] = assay: Antiviral activity against Cowpox virus Brighton in HFF cells assessed as reduction plaque formation after 3 days; format: functional, organism-based, Cowpox virus (Brighton Red); conditions: 72 h
Vaccinia virus [10] = assay: Antiviral activity against Vaccinia virus Copenhagen in HFF cells assessed as reduction plaque formation after 3 days; format: functional, organism-based; conditions: Orthopoxvirus vaccinia, 72 h
Vaccinia virus [11] = assay: Antiviral activity against Vaccinia virus WR in HFF cells assessed as reduction plaque formation after 3 days; format: functional, organism-based; conditions: Orthopoxvirus vaccinia, 72 h
Cowpox virus [12] = assay: Antiviral activity against Cowpox virus Brighton infected BALB/c mouse assessed as virus-induced mean day of death at 0.3 mg/kg, po treated for 5 days after 1 day of viral inoculation; format: functional, Cowpox virus (Brighton Red)
[13] = Selectivity index, ratio CC50 for HFF cells to EC50 for Vaccinia virus WR; format: toxicity, cell-based; conditions: human, read-out: Ratio CC50/EC50
Cowpox virus [14] = assay: Antiviral activity against Cowpox virus Brighton infected BALB/c mouse assessed as virus-induced mortality at 3 mg/kg, po treated for 5 days after 3 days of viral inoculation; format: functional, Cowpox virus (Brighton Red)
Cowpox virus [15] = assay: Antiviral activity against Cowpox virus Brighton infected BALB/c mouse assessed as virus-induced mean day of death at 1 mg/kg, po treated for 5 days after 1 day of viral inoculation; format: functional, Cowpox virus (Brighton Red)
Cowpox virus [16] = assay: Antiviral activity against Cowpox virus Brighton infected BALB/c mouse assessed as virus-induced mean day of death at 3 mg/kg, po treated for 5 days after 6 days of viral inoculation; format: functional, Cowpox virus (Brighton Red)
Cowpox virus [17] = assay: Antiviral activity against Cowpox virus Brighton infected BALB/c mouse assessed as virus-induced mortality at 1 mg/kg, po treated for 5 days after 6 days of viral inoculation; format: functional, Cowpox virus (Brighton Red)
Cowpox virus [18] = assay: Antiviral activity against Cowpox virus Brighton infected BALB/c mouse assessed as virus-induced mean day of death at 0.3 mg/kg, po treated for 5 days after 6 days of viral inoculation; format: functional, Cowpox virus (Brighton Red)
Cowpox virus [19] = assay: Antiviral activity against Cowpox virus Brighton infected BALB/c mouse assessed as virus-induced mean day of death at 1 mg/kg, po treated for 5 days after 3 days of viral inoculation; format: functional, Cowpox virus (Brighton Red)
Cowpox virus [20] = assay: Antiviral activity against Cowpox virus Brighton infected BALB/c mouse assessed as virus-induced mortality at 0.3 mg/kg, po treated for 5 days after 3 days of viral inoculation; format: functional, Cowpox virus (Brighton Red)
Cowpox virus [21] = assay: Antiviral activity against Cowpox virus Brighton infected BALB/c mouse assessed as virus-induced mean day of death at 3 mg/kg, po treated for 5 days after 3 days of viral inoculation; format: functional, Cowpox virus (Brighton Red)
Cowpox virus [22] = assay: Antiviral activity against Cowpox virus Brighton infected BALB/c mouse assessed as virus-induced mortality at 1 mg/kg, po treated for 5 days after 1 day of viral inoculation; format: functional, Cowpox virus (Brighton Red)
Cowpox virus [23] = assay: Antiviral activity against Cowpox virus Brighton infected BALB/c mouse assessed as virus-induced mean day of death at 1 mg/kg, po treated for 5 days after 6 days of viral inoculation; format: functional, Cowpox virus (Brighton Red)
Cowpox virus [24] = assay: Antiviral activity against Cowpox virus Brighton infected BALB/c mouse assessed as virus-induced mortality at 3 mg/kg, po treated for 5 days after 6 days of viral inoculation; format: functional, Cowpox virus (Brighton Red)
Ectromelia virus Moscow = assay: Antiviral activity against Ectromelia virus Moscow in HFF cells assessed as inhibition of viral replication after 7 days; format: functional, organism-based; conditions: 168 h
Cowpox virus [25] = assay: Antiviral activity against Cowpox virus Brighton infected BALB/c mouse assessed as virus-induced mean day of death at 10 mg/kg, po treated for 5 days after 1 day of viral inoculation; format: functional, Cowpox virus (Brighton Red)
Vaccinia virus [26] = assay: microbe, parasite or virus in culture; conditions: Orthopoxvirus vaccinia, Copenhagen, HFF, 168 h
Cowpox virus [27] = assay: Antiviral activity against Cowpox virus Brighton infected BALB/c mouse assessed as virus-induced mean day of death at 10 mg/kg, po treated for 5 days after 3 days of viral inoculation; format: functional, Cowpox virus (Brighton Red)
Monkeypox virus = assay: Antiviral activity against Monkeypox virus in HFF cells assessed as inhibition of viral replication after 7 days; format: functional, organism-based; conditions: 168 h
Cowpox virus [28] = assay: Antiviral activity against Cowpox virus Brighton infected BALB/c mouse assessed as virus-induced mean day of death at 10 mg/kg, po treated for 5 days after 6 days of viral inoculation; format: functional, Cowpox virus (Brighton Red)
Cowpox virus [29] = assay: Antiviral activity against Cowpox virus Brighton infected BALB/c mouse assessed as virus-induced mortality at 10 mg/kg, po treated for 5 days after 1 day of viral inoculation; format: functional, Cowpox virus (Brighton Red)
Camelpox virus = assay: Antiviral activity against Camelpox virus in HFF cells assessed as inhibition of viral replication after 7 days; format: functional, organism-based; conditions: 168 h
Cowpox virus [30] = assay: Antiviral activity against Cowpox virus Brighton infected BALB/c mouse assessed as virus-induced mortality at 10 mg/kg, po treated for 5 days after 6 days of viral inoculation; format: functional, Cowpox virus (Brighton Red)
Cowpox virus [31] = assay: Antiviral activity against Cowpox virus Brighton infected BALB/c mouse assessed as virus-induced mean day of death at 3 mg/kg, po treated for 5 days after 1 day of viral inoculation; format: functional, Cowpox virus (Brighton Red)
Variola virus = assay: microbe, parasite or virus in culture; conditions: HFF, 168 h
Cowpox virus [32] = assay: Antiviral activity against Cowpox virus Brighton infected BALB/c mouse assessed as virus-induced mortality at 10 mg/kg, po treated for 5 days after 3 days of viral inoculation; format: functional, Cowpox virus (Brighton Red)
Cowpox virus [33] = assay: Antiviral activity against Cowpox virus Brighton in HFF cells assessed as inhibition of viral replication after 7 days; format: functional, organism-based, Cowpox virus (Brighton Red); conditions: 168 h
Cowpox virus [34] = assay: Antiviral activity against Cowpox virus Brighton infected BALB/c mouse assessed as virus-induced mean day of death at 5 mg/kg, ip treated for 5 days after 6 days of viral inoculation; format: functional, Cowpox virus (Brighton Red); conditions: route intraperitoneal
Cowpox virus [35] = assay: Antiviral activity against Cowpox virus Brighton infected BALB/c mouse assessed as virus-induced mortality at 25 mg/kg, ip treated for 5 days after 6 days of viral inoculation; format: functional, Cowpox virus (Brighton Red); conditions: route intraperitoneal
Cowpox virus [36] = assay: Antiviral activity against Cowpox virus Brighton infected BALB/c mouse assessed as virus-induced mortality at 15 mg/kg, ip treated for 5 days after 3 days of viral inoculation; format: functional, Cowpox virus (Brighton Red); conditions: route intraperitoneal
Cowpox virus [37] = assay: Antiviral activity against Cowpox virus Brighton infected BALB/c mouse assessed as virus-induced mean day of death at 15 mg/kg, ip treated for 5 days after 6 days of viral inoculation; format: functional, Cowpox virus (Brighton Red); conditions: route intraperitoneal
Cowpox virus [38] = assay: Antiviral activity against Cowpox virus Brighton infected BALB/c mouse assessed as virus-induced mean day of death at 25 mg/kg, ip treated for 5 days after 6 days of viral inoculation; format: functional, Cowpox virus (Brighton Red); conditions: route intraperitoneal
Cowpox virus [39] = assay: Antiviral activity against Cowpox virus Brighton infected BALB/c mouse assessed as virus-induced mortality at 15 mg/kg, ip treated for 5 days after 6 days of viral inoculation; format: functional, Cowpox virus (Brighton Red); conditions: route intraperitoneal
Cowpox virus [40] = assay: Antiviral activity against Cowpox virus Brighton infected BALB/c mouse assessed as virus-induced mortality at 5 mg/kg, ip treated for 5 days after 6 days of viral inoculation; format: functional, Cowpox virus (Brighton Red); conditions: route intraperitoneal
Cowpox virus [41] = assay: Antiviral activity against Cowpox virus Brighton infected BALB/c mouse assessed as virus-induced mortality at 15 mg/kg, ip once daily for 5 days; format: functional, Cowpox virus (Brighton Red); conditions: route intraperitoneal

Structure (SMILES)	Activity (Cowpox virus [1])	selectivity ratio [3]	Activity (Cowpox virus [6])	CC50 at 168 h [7]	selectivity ratio [8]	EC50 (Cowpox virus [9])	EC50 (Vaccinia virus [10])	EC50 (Vaccinia virus [11])	selectivity ratio [13]	Activity (Cowpox virus [14])	Activity (Cowpox virus [15])	Activity (Cowpox virus [16])	Activity (Cowpox virus [17])	Activity (Cowpox virus [19])	Activity (Cowpox virus [21])	Activity (Cowpox virus [22])	Activity (Cowpox virus [23])	Activity (Cowpox virus [24])	also measured
CCCCCCCCCCCCCCCCOCCCOP(=O)(O)CO[C@H](CO)Cn1ccc(N)nc1=O [BRINCIDOFOVIR]	100%	300	0%	42000 nM	175	240 nM	140 nM	130 nM	323	27%	13.7 days	9.9 days	100%	12 days	16.3 days	20%	9.9 days	100%	Activity (Cowpox virus [2]): 100%; Activity (Cowpox virus [4]): 12.8 days; Activity (Cowpox virus [5]): 73%; Activity (Cowpox virus [12]): 11.7 days; Activity (Cowpox virus [18]): 10 days; Activity (Cowpox virus [20]): 87%
O=C(NN1C(=O)[C@@H]2[C@@H]3C=C[C@@H]([C@H]4C[C@@H]34)[C@@H]2C1=O)c1ccc(C(F)(F)F)cc1 [TECOVIRIMAT]	100%	> 2000	20%	> 100000 nM	> 208	480 nM	50 nM	100 nM	> 1000	33%	9.4 days	13.5 days	100%	14.4 days	15.2 days	100%	9.5 days	80%	EC50 (Ectromelia virus Moscow): ≤ 70 nM; Activity (Cowpox virus [25]): 13.2 days; EC50 (Vaccinia virus [26]): ≤ 70 nM; Activity (Cowpox virus [27]): 15.5 days; EC50 (Monkeypox virus): ≤ 70 nM; Activity (Cowpox virus [28]): 13.5 days; Activity (Cowpox virus [29]): 73%; EC50 (Camelpox virus): ≤ 70 nM; Activity (Cowpox virus [30]): 100%; Activity (Cowpox virus [31]): 11.3 days; EC50 (Variola virus): ≤ 70 nM; Activity (Cowpox virus [32]): 13%; EC50 (Cowpox virus [33]): ≤ 70 nM
Nc1ccn(C[C@@H](CO)OCP(=O)(O)O)c(=O)n1.O.O [CIDOFOVIR]		> 10.9		> 317000 nM	> 7.7	41100 nM	29200 nM	33000 nM	≥ 9.6										Activity (Cowpox virus [34]): 11.2 days; Activity (Cowpox virus [35]): 80%; Activity (Cowpox virus [36]): 0%; Activity (Cowpox virus [37]): 12.8 days; Activity (Cowpox virus [38]): 11.5 days; Activity (Cowpox virus [39]): 60%; Activity (Cowpox virus [40]): 93%; Activity (Cowpox virus [41]): 0%
